Data taken from ChEMBL document CHEMBL1129452, “Phenethylthiazolylthiourea (PETT) compounds as a new class of HIV-1 reverse transcriptase inhibitors. 2. Synthesis and further structure-activity relationship studies of PETT analogs” (J Med Chem, 1996).

Key:
[1] = test system: MT4; assay: Inhibition of HIV-1(IIIB) variants (Ile100/Cys181) in HIV-1 MT-4 cells; assay type: functional; conditions: Homo sapiens, read-out: ED50 (the source's name)
In short: (§1)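 MT-4 cells (human T cell line) in RPMI 1640 with 10% fetal calf serum, penicillin and streptomycin, seeded at 2 × 10⁴ cells/well. Infected with 10-20 TCID₅₀ of mutant HIV-1 IIIB per well, with the compound added at different concentrations. Incubated at 37 °C in CO₂. Cell viability read by XTT dye at day 5 or 6. Activity taken as the reduction in viral cytopathic effect, given as ED₅₀. Mutants were raised by passage in stepwise increasing concentrations of non-nucleoside RT inhibitors.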

[2] = test system: MT4; assay: Inhibition of mutant type (Cys181) HIV-1 (IIIB) replication in MT-4 cells; assay type: functional; conditions: Homo sapiens, read-out: ED50 (the source's name); in short: as §1
[3] = test system: MT4; assay: Inhibition of mutant type (Ile100) HIV-1 (IIIB) replication in MT-4 cells; assay type: functional; conditions: Homo sapiens, read-out: ED50 (the source's name); in short: as §1
[4] = test system: MT4; assay: Tested for the inhibition of wild type HIV-1 (IIIB) replication in MT-4 cells; assay type: functional; conditions: Homo sapiens, read-out: ED50 (the source's name)
In short: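 MT-4 human T cells in RPMI 1640 with 10% fetal calf serum, penicillin and streptomycin, seeded at 2 × 10⁴ cells/well and infected with 10-20 TCID₅₀ HIV-1 IIIB per well. Compounds were added over a concentration range and cultures kept at 37 °C in CO₂. Viability was read by XTT at day 5 or 6, and activity was taken as reduction of viral cytopathic effect.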

[5] = test system: MT4; assay: Inhibition of HIV-1(IIIB) variants (Ile100/Asn103) in HIV-1 MT-4 cells; assay type: functional; conditions: Homo sapiens, read-out: ED50 (the source's name); in short: as §1
[6] = target: T1, Human immunodeficiency virus type 1 reverse transcriptase (Human immunodeficiency virus 1, UniProt Q72547); assay: Tested for the inhibition of mutant type (Cys181) HIV-1 (IIIB) RT
[7] = target: T1, Human immunodeficiency virus type 1 reverse transcriptase; assay: Tested for the inhibition of mutant type (Ile100) HIV-1 (IIIB) RT
[8] = target: T1, Human immunodeficiency virus type 1 reverse transcriptase; assay: Tested for the inhibition of wild type HIV-1 (IIIB) RT

CCOc1cccc(F)c1CCNC(=S)Nc1ccc(Br)cn1 gave an EC50 [1] of 1000 nM, an EC50 [2] of 7 nM and an EC50 [3] of 90 nM. The EC50 [4] was 13 nM, the EC50 [5] was 1600 nM and the IC50 [6] was 25 nM. For the same compound, the IC50 [7] was 50 nM.
CCOc1ccc(OCC)c(CCNC(=S)Nc2ccc(Br)cn2)c1 showed an EC50 [2] of 800 nM, an EC50 [3] greater than 2000 nM and an EC50 [4] of 18 nM. For the same compound, the IC50 [6] was 707 nM, the IC50 [7] was 1650 nM and the IC50 [8] was 18 nM.
In the case of CNC(=O)c1ccc(F)c(CC/N=C(\S)Nc2ccc(Br)cn2)c1F, the EC50 [2] is reported as 300 nM, the EC50 [3] is reported as greater than 2000 nM and the EC50 [4] is reported as 80 nM. The IC50 [6] was greater than 2000 nM, the IC50 [7] was greater than 2000 nM and the IC50 [8] was 23 nM.
Compound N#Cc1ccoc1CCNC(=S)Nc1ccc(Cl)cn1 has an EC50 [2] of 200 nM, an EC50 [3] of 700 nM and an EC50 [4] of 20 nM. The IC50 [6] was 2600 nM, the IC50 [7] was 2600 nM and the IC50 [8] was 60 nM.
O=C1c2c(Cl)ccc(Cl)c2C(=O)N1CCNC(=S)Nc1ccc(Cl)cn1 gave an EC50 [2] greater than 2000 nM, an EC50 [3] greater than 2000 nM and an EC50 [4] of 19 nM. It also gave an IC50 [6] of 10 nM, an IC50 [7] of 230 nM and an IC50 [8] of 2 nM.
Compound CCOc1c(Cl)cc(F)c(CCNC(=S)Nc2ccc(Br)cn2)c1Cl has an EC50 [2] of 20 nM, an EC50 [3] of 1000 nM and an EC50 [4] of 13 nM. For the same compound, the IC50 [6] was 660 nM, the IC50 [7] was 240 nM and the IC50 [8] was 21 nM.
COc1ccc(F)c(CCNC(=S)Nc2ccc(Br)cn2)c1F was tested, and the EC50 [2] was 50 nM, the EC50 [3] was 600 nM and the EC50 [4] was 15 nM. The IC50 [6] was 60 nM, the IC50 [7] was 870 nM and the IC50 [8] was 6 nM.
In the case of CCOc1ccc(OC)c(CCNC(=S)Nc2ccc(Cl)cn2)c1F, the EC50 [1] is reported as greater than 10000 nM, the EC50 [2] is reported as 9 nM and the EC50 [3] is reported as 90 nM. For the same compound, the EC50 [4] was 5 nM, the EC50 [5] was greater than 10000 nM and the IC50 [6] was 34 nM. It also gave an IC50 [7] of 160 nM and an IC50 [8] of 5 nM.
CC(=O)NCc1ccc(F)c(CCNC(=S)Nc2ccc(Br)cn2)c1F showed an EC50 [2] greater than 2000 nM, an EC50 [3] greater than 2000 nM and an EC50 [4] of 900 nM. It also gave an IC50 [6] greater than 2000 nM, an IC50 [7] greater than 2000 nM and an IC50 [8] of 45 nM.
CCOc1ccc(F)c(F)c1CCNC(=S)Nc1ccc(Br)cn1 gave an EC50 [1] greater than 10000 nM, an EC50 [2] of 200 nM and an EC50 [3] of 1500 nM. The EC50 [4] was 7 nM, the EC50 [5] was greater than 10000 nM and the IC50 [6] was 10 nM. The IC50 [7] was 20 nM and the IC50 [8] was 5 nM.
CCOc1ccc(F)c(CCNC(=S)Nc2ccc(C#N)cn2)c1Cl was tested, and the EC50 [2] was 30 nM, the EC50 [3] was 500 nM and the EC50 [4] was 3 nM. The IC50 [6] was 30 nM, the IC50 [7] was 110 nM and the IC50 [8] was 5 nM.
COc1ccc(F)c(CCNC(=S)Nc2ccc(C#N)cn2)c1C#N showed an EC50 [2] of 30 nM, an EC50 [3] of 200 nM and an EC50 [4] of 1 nM. The IC50 [6] was 50 nM, the IC50 [7] was 60 nM and the IC50 [8] was 3 nM.
In the case of CCOc1ccc(Cl)c(CC/N=C(\S)Nc2ccc(Br)cn2)c1F, the EC50 [1] is reported as greater than 10000 nM, the EC50 [2] is reported as 50 nM and the EC50 [3] is reported as 900 nM. For the same compound, the EC50 [4] was 18 nM, the EC50 [5] was greater than 10000 nM and the IC50 [6] was 9 nM. For the same compound, the IC50 [7] was 90 nM and the IC50 [8] was 2 nM.
For CCOc1ccc(F)c(CC/N=C(\S)Nc2ccc(Br)cn2)c1C#N, the EC50 [1] was 3000 nM, the EC50 [2] was 5 nM and the EC50 [3] was 40 nM. It also gave an EC50 [4] of 4 nM, an EC50 [5] greater than 10000 nM and an IC50 [6] of 210 nM. The IC50 [7] was 140 nM and the IC50 [8] was 2 nM.
With CN(C)c1ccc(F)c(CCNC(=S)Nc2ccc(Br)cn2)c1F the EC50 [2] was 1000 nM, the EC50 [3] was greater than 2000 nM and the EC50 [4] was 40 nM. The IC50 [6] was 170 nM, the IC50 [7] was 1900 nM and the IC50 [8] was 7 nM.
For Fc1cccc(F)c1CCNC(=S)Nc1ccc(Br)cn1, the EC50 [2] was 150 nM, the EC50 [3] was 600 nM and the EC50 [4] was 13 nM. For the same compound, the IC50 [6] was 30 nM and the IC50 [7] was 50 nM.
For CN(C)c1cc(F)c(CCNC(=S)Nc2ccc(Cl)cn2)c(F)c1, the EC50 [2] was 900 nM, the EC50 [3] was 1500 nM and the EC50 [4] was 18 nM. The IC50 [6] was 130 nM, the IC50 [7] was 270 nM and the IC50 [8] was 20 nM.
CCc1cc(NCc2nc3c(Cl)ccc(Cl)c3o2)c(O)nc1C [L-697661] gave an EC50 [2] greater than 11000 nM, an EC50 [3] of 850 nM and an EC50 [4] of 65 nM. For the same compound, the IC50 [6] was 7700 nM and the IC50 [7] was 850 nM.
Cc1ccnc2c1NC(=O)c1cccnc1N2C1CC1 [NEVIRAPINE] gave an EC50 [1] greater than 10000 nM, an EC50 [2] of 22000 nM and an EC50 [3] of 620 nM. The EC50 [4] was 150 nM and the EC50 [5] was 8000 nM.
With CCOc1ccc(F)c(CCNC(=S)Nc2ccc(Br)cn2)c1Cl [THIOUREA, N-(5-BROMO-2-PYRIDINYL)-N'-(2-(2-CHLORO-3-ETHOXY-6-FLUOROPHENYL)ETHYL)-] the EC50 [2] was 30 nM, the EC50 [3] was 400 nM and the EC50 [4] was 7 nM. For the same compound, the IC50 [6] was 50 nM, the IC50 [7] was 190 nM and the IC50 [8] was 12 nM.
S=C(NCCc1ccccn1)Nc1ccc(Br)cn1 [TROVIRDINE] was tested, and the EC50 [4] was 20 nM.
